The nature of data set [1]: Ratio of drug level in brain to plasma in rat by microdialysis assay.
Data set [2] in a line: Intrinsic clearance in human liver microsomes at 1 uM in presence of NADPH. The conditions noted are these: read-out: CLH. Format: ADME, Microsome. (In general: Microsomes from liver hold many membrane-bound enzymes, among them those of drug oxidation.)
Data set [3] can be described thus: Thermodynamic solubility of the compound at pH 7.4. The conditions noted are these: buffer.
Data set [4] deals with T1, Cannabinoid receptor 1 (Homo sapiens, UniProt P21554). Briefly: Agonist activity at human CB1 receptor expressed in HEK293 cells assessed as [35S]GTPgamma binding relative to WIN55212-2. Format: functional, cell-based. In short, it runs like this:
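GTPγ35S binding on membranes from HEK293 EBNA cells stably transfected with cloned human CB1; Emax relative to WIN55,212-2 as reference agonist; means of at least three measurements.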

Data set [5] concerns the target T1, Cannabinoid receptor 1. Briefly: Agonist activity at human CB1 receptor expressed in HEK293 cells assessed as [35S]GTPgamma binding. Format: functional, cell-based.
Data set [6] is described as follows: Apparent permeability from apical to basal side of human Caco2 cells at 10 uM. The conditions noted are these: Caco-2.
Data set [7] deals with T1, Cannabinoid receptor 1. Briefly: Displacement of [3H]CP55940 from human CB1 receptor expressed in HEK293 cells. Format: cell-based. A general note: Loss of bound radioactivity is the signal in a displacement assay; it reports binding, not function.
Data set [8] deals with Voltage-gated inwardly rectifying potassium channel KCNH2 (Homo sapiens, UniProt Q12809).
A further data set has as its target Cannabinoid receptor 2 (Homo sapiens, UniProt P34972). Nature of the data set: Binding affinity to human CB2 receptor.

Structures are written as SMILES. pEC50, pIC50, pKi: −log10 of the molar value. Converted amounts (≈) assume the structure as drawn. Bounds are passed on as bounds.

The term Kp denotes tissue or fluid exposure divided by exposure in the circulation. Usually solubility (thermodynamic) stands for the concentration in solution at equilibrium with solid. The Emax is the maximal effect, on the per cent scale that the assay sets. The pEC50 is the negative decadic logarithm of the EC50, by convention in mol/L. For orientation: Papp A→B means the apparent permeability from the apical to the basolateral side of a cell layer. The pKi is −log10 of the Ki, conventionally taken in molar units. A lower pKi goes with a large Ki. The term pIC50 denotes the IC50 on a negative log10 scale, so that one unit is a factor of ten. A low value points to a high IC50.

Chain of Cannabinoid receptor 2 (P34972 whole entry): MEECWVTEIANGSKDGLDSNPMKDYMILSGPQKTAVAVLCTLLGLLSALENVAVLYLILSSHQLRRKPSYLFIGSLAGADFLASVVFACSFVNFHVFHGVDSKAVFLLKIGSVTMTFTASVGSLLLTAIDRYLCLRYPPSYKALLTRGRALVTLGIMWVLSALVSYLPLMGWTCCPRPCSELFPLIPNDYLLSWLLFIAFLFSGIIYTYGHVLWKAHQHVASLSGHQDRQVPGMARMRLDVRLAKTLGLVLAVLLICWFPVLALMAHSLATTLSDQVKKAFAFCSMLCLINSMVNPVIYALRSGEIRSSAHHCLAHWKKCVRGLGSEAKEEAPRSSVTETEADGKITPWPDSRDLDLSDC
T1 sequence (P21554 whole entry): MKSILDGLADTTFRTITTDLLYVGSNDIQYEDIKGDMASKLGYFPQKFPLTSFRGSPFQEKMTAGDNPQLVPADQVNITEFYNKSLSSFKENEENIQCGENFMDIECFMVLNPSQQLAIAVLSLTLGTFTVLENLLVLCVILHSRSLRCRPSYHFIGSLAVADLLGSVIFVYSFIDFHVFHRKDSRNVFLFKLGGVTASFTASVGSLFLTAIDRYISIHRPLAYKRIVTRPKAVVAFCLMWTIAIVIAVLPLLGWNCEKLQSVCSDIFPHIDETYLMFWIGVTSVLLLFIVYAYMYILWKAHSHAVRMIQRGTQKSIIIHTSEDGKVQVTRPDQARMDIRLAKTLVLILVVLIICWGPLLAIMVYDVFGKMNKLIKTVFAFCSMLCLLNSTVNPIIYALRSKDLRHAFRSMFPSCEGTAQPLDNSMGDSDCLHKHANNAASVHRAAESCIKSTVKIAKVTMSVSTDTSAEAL
Chain of Voltage-gated inwardly rectifying potassium channel KCNH2 (Q12809 whole entry): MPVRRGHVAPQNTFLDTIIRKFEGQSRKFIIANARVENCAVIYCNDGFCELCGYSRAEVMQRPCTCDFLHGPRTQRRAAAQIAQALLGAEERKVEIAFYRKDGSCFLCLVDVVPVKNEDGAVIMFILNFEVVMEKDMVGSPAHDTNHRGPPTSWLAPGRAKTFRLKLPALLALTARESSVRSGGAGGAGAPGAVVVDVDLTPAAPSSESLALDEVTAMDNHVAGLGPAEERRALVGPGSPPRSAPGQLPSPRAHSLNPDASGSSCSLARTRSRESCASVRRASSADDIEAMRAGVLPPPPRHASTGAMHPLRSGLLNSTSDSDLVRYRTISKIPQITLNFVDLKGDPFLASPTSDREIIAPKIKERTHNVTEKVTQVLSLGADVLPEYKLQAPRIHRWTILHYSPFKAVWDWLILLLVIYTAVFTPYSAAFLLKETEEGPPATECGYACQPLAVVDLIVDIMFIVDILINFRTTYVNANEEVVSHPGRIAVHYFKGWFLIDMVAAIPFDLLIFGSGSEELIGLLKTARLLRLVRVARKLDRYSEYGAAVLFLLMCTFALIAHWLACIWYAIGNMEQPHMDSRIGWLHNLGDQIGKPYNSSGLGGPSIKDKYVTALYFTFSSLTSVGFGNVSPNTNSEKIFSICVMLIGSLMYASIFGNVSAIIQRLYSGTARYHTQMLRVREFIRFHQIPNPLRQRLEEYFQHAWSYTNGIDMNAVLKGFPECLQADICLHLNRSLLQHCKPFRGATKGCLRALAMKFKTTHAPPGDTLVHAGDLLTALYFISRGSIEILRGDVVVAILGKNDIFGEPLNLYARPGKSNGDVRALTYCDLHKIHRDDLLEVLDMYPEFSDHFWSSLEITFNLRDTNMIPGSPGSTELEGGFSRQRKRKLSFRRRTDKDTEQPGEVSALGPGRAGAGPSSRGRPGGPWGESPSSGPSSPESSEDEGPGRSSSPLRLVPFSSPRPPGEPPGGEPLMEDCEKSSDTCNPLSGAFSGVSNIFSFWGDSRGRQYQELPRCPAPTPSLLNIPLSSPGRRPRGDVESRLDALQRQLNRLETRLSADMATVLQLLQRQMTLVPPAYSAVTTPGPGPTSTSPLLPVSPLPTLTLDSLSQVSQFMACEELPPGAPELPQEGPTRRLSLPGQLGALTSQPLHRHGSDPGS

As to `CCN(CC(=O)NCCF)C(=O)c1ccc2c(c1)c1c(n2C)CC[C@@H](C2CCOCC2)C1`, in data set [1], the Kp is 0.068. The microsomal CLint at 1 µM in data set [2] was found to be 33 µL/min/mg. The solubility (thermodynamic) in [3] was 71 µM (≈ 31.5 µg/mL). In addition, the Emax at Cannabinoid receptor 1 [4] was determined as 107%. The pEC50 at Cannabinoid receptor 1 [5] was 8.01.

With `CN(CCCC(=O)NCC#N)C(=O)c1ccc2c(c1)c1c(n2C)CC[C@@H](C2CCOCC2)C1`, the microsomal CLint at 1 µM in data set [2] turned out to be 42 µL/min/mg. The same compound yielded a solubility (thermodynamic) in data set [3] of 300 µM (≈ 135 µg/mL). Moreover, at Cannabinoid receptor 1 [4], the Emax came to 110%.

On to `CCN(CC(=O)NC1CC1)C(=O)c1ccc2c(c1)c1c(n2C)CC[C@@H](C2CCOCC2)C1`, for which, in [1], the Kp was 0.09. Moreover, in [6], the Papp A→B at 10 µM worked out at 23 ×10⁻⁶ cm/s. Moreover, the microsomal CLint at 1 µM in [2] is 36 µL/min/mg. This compound also had a pKi on Cannabinoid receptor 1 [7] of 8.38. Besides, the thermodynamic solubility in data set [3] came out at 30 µM (≈ 13.1 µg/mL). Besides, at Cannabinoid receptor 1 [4], the Emax is 106%. For the same compound, the pEC50 at Cannabinoid receptor 1 [5] was 8.72.

With `CN(C(=O)c1ccc2c(c1)c1c(n2C)CC[C@@H](C2CCOCC2)C1)[C@H](CO)CCC(=O)NCCF`, in data set [1], the Kp came to 0.025. In data set [6], the Papp A→B at 10 µM came to 0.11 ×10⁻⁶ cm/s. For the same compound, in data set [2], the microsomal CLint at 1 µM was determined as 27 µL/min/mg. In addition, in data set [3], the solubility (thermodynamic) is 1310 µM (≈ 639 µg/mL). On Cannabinoid receptor 1 [4], the Emax amounted to 118%. The compound further had a pIC50 in [8] below 4.48.

For the compound `CN(CC(=O)NC1CC1)C(=O)c1ccc2c(c1)c1c(n2C)CC[C@H](C2CCOCC2)C1`, in data set [2], the microsomal CLint at 1 µM was found to be 38 µL/min/mg. The pKi is 6.75 at Cannabinoid receptor 1 [7] and 7.31 on Cannabinoid receptor 2. The compound also displayed a solubility (thermodynamic) in data set [3] of 63 µM (≈ 26.7 µg/mL). Further, on Cannabinoid receptor 1 [4], the Emax is 111%. At Cannabinoid receptor 1 [5], the pEC50 is 6.35.

Turning to `CCN(CCCC(=O)NC1CC1)C(=O)c1ccc2c(c1)c1c(n2C)CCC(C2CCOCC2)C1` (configuration not stated), the microsomal CLint at 1 µM in [2] came out at 143 µL/min/mg. Also, in [3], the thermodynamic solubility turned out to be 224 µM (≈ 104 µg/mL). Further, on Cannabinoid receptor 1 [4], the Emax is 114%. The pEC50 at Cannabinoid receptor 1 [5] is 8.54.

In the case of `CCN(CC(=O)NC1CC1)C(=O)c1ccc2c(c1)c1c(n2C)CC[C@H](C2CCOCC2)C1`, the pKi at Cannabinoid receptor 1 [7] was 7.76. The compound also showed a solubility (thermodynamic) in data set [3] of 49 µM (≈ 21.4 µg/mL). Besides, the Emax on Cannabinoid receptor 1 [4] came to 106%. Besides, at Cannabinoid receptor 1 [5], the pEC50 is 7.62.

Consider `CN(CCCC(=O)NCCO)C(=O)c1ccc2c(c1)c1c(n2C)CC[C@@H](C2CCOCC2)C1`, for which the microsomal CLint at 1 µM in [2] turned out to be 17 µL/min/mg. In data set [3], this compound yielded a thermodynamic solubility of 2490 µM (≈ 1130 µg/mL). Further, the Emax on Cannabinoid receptor 1 [4] is 120%.

`CN(CC(=O)NC1CC1)C(=O)c1ccc2c(c1)c1c(n2C)CCC(C2CCOCC2)C1` (racemic): the microsomal CLint at 1 µM in data set [2] is 37 µL/min/mg. In [3], this compound returned a thermodynamic solubility of 108 µM (≈ 45.7 µg/mL). In addition, the pKi at Cannabinoid receptor 2 is 7.58. Further, the Emax at Cannabinoid receptor 1 [4] is 121%.

As for `Cc1c(C(=O)c2cccc3ccccc23)c2cccc3c2n1[C@H](CN1CCOCC1)CO3` [WIN-552122], in data set [1], the Kp turned out to be 2.3. In data set [3], this compound displayed a solubility (thermodynamic) of 2 µM (≈ 0.853 µg/mL).

In the case of `CNC(=O)CC[C@@H](CO)N(C)C(=O)c1ccc2c(c1)c1c(n2C)CC[C@@H](C2CCOCC2)C1`, in [1], the Kp was below 0.02. In addition, the Papp A→B at 10 µM in data set [6] stood at 0.15 ×10⁻⁶ cm/s. Further, the microsomal CLint at 1 µM in data set [2] was found to be 15 µL/min/mg. In data set [3], this compound gave a thermodynamic solubility above 3000 µM. Moreover, the Emax at Cannabinoid receptor 1 [4] stood at 124%. For the same compound, the pIC50 in [8] is below 4.48.

Take `CNC(=O)CCCN(C)C(=O)c1ccc2c(c1)c1c(n2C)CC[C@H](C2CCOCC2)C1`: the microsomal CLint at 1 µM in data set [2] is 31 µL/min/mg. The same compound showed a pKi at Cannabinoid receptor 1 [7] of 6.24. Moreover, the solubility (thermodynamic) in data set [3] was found to be 1070 µM (≈ 455 µg/mL).

With `Cn1c2c(c3cc(C(=O)NCCCC(=O)NC4CC4)ccc31)CC(C1CCOCC1)CC2` (configuration not stated), the microsomal CLint at 1 µM in [2] turned out to be 47 µL/min/mg. The compound also came in with a solubility (thermodynamic) in data set [3] of 1 µM (≈ 0.438 µg/mL). This compound showed a pIC50 in data set [8] below 4.51.

Consider `CN(CC(=O)NC1CC1)C(=O)c1ccc2c(c1)c1c(n2C)CC[C@@H](C2CCOCC2)C1`, for which, in data set [1], the Kp was 0.024. Also, the Papp A→B at 10 µM in data set [6] was determined as 27 ×10⁻⁶ cm/s. For the same compound, the microsomal CLint at 1 µM in data set [2] came out at 30 µL/min/mg. Also, the values for the pKi at Cannabinoid receptor 1 [7] and on Cannabinoid receptor 2 were 7.61 and 7.67, respectively. Also, the solubility (thermodynamic) in data set [3] is 86 µM (≈ 36.4 µg/mL). The Emax at Cannabinoid receptor 1 [4] came to 116%. Further, on Cannabinoid receptor 1 [5], the negative logarithm of the EC50 (pEC50) is 7.40.

`CCN(CCCC(=O)NCCO)C(=O)c1ccc2c(c1)c1c(n2C)CC[C@@H](C2CCOCC2)C1`: the Kp in data set [1] is below 0.02. In [2], the microsomal CLint at 1 µM worked out at 38 µL/min/mg. Besides, the solubility (thermodynamic) in data set [3] worked out at 760 µM (≈ 357 µg/mL). For the same compound, the Emax on Cannabinoid receptor 1 [4] is 113%. The compound also had a pIC50 in data set [8] below 4.48.

Consider `CCNC(=O)CC[C@@H](CO)N(C)C(=O)c1ccc2c(c1)c1c(n2C)CC[C@@H](C2CCOCC2)C1`, for which, in [1], the Kp was determined as 0.011. Moreover, the microsomal CLint at 1 µM in data set [2] turned out to be 21 µL/min/mg. The Emax on Cannabinoid receptor 1 [4] was found to be 126%.

In the case of `CN(CCCC(=O)NC1COC1)C(=O)c1ccc2c(c1)c1c(n2C)CC[C@@H](C2CCOCC2)C1`, in data set [1], the Kp was 0.019. Moreover, the microsomal CLint at 1 µM in data set [2] was found to be 29 µL/min/mg. Moreover, the thermodynamic solubility in data set [3] was 1670 µM (≈ 781 µg/mL). Also, the Emax on Cannabinoid receptor 1 [4] was determined as 116%. Moreover, the negative-log EC50 (pEC50) at Cannabinoid receptor 1 [5] was 7.36.

Take `CN(CCCC(=O)NCCF)C(=O)c1ccc2c(c1)c1c(n2C)CC[C@@H](C2CCOCC2)C1`: the Kp in data set [1] was determined as 0.02. Besides, in [2], the microsomal CLint at 1 µM came out at 50 µL/min/mg. The thermodynamic solubility in data set [3] is 470 µM (≈ 215 µg/mL). In addition, the Emax on Cannabinoid receptor 1 [4] amounted to 108%. Also, on Cannabinoid receptor 1 [5], the pEC50 is 7.89.

`CN(CCC(=O)NC1CC1)C(=O)c1ccc2c(c1)c1c(n2C)CCC(C2CCOCC2)C1` (configuration not stated) returned a solubility (thermodynamic) in data set [3] of 523 µM (≈ 229 µg/mL).

In the case of `CN(CCCC(=O)NC1CC1)C(=O)c1ccc2c(c1)c1c(n2C)CCC(C2CCOCC2)C1` (configuration not stated), the microsomal CLint at 1 µM in [2] amounted to 73 µL/min/mg. This compound also showed a thermodynamic solubility in data set [3] of 444 µM (≈ 201 µg/mL). Besides, at Cannabinoid receptor 1 [4], the Emax came out at 113%.

In the case of `CONC(=O)CCCN(C)C(=O)c1ccc2c(c1)c1c(n2C)CC[C@@H](C2CCOCC2)C1`, the microsomal CLint at 1 µM in data set [2] was found to be 36 µL/min/mg. This compound yielded a thermodynamic solubility in data set [3] of 1330 µM (≈ 587 µg/mL). For the same compound, at Cannabinoid receptor 1 [4], the Emax turned out to be 104%. Further, the pIC50 in [8] was below 4.48.

`CNC(=O)CCCN(C)C(=O)c1ccc2c(c1)c1c(n2C)CCC(C2CCOCC2)C1` (racemic): the microsomal CLint at 1 µM in [2] turned out to be 27 µL/min/mg. In [3], this compound gave a solubility (thermodynamic) of 1550 µM (≈ 660 µg/mL). Also, the Emax on Cannabinoid receptor 1 [4] is 121%.

In the case of `CCN(CC(=O)NC1CC1)C(=O)c1ccc2c(c1)c1c(n2C)CCC(C2CCOCC2)C1` (racemic), the microsomal CLint at 1 µM in data set [2] stood at 53 µL/min/mg. For the same compound, the solubility (thermodynamic) in data set [3] is 36 µM (≈ 15.8 µg/mL). In addition, on Cannabinoid receptor 1 [4], the Emax was 106%.

Consider `CCS(=O)(=O)n1c2c(c3cc(C(=O)N4CCC(C)CC4)ccc31)CN(C1CCOCC1)CC2`, for which the Kp in data set [1] amounted to 0.07. Also, in [6], the apical-to-basolateral permeability (Papp A→B) at 10 µM turned out to be 13 ×10⁻⁶ cm/s. In addition, the solubility (thermodynamic) in data set [3] was above 1030 µM. In addition, the maximal response (Emax) on Cannabinoid receptor 1 [4] turned out to be 120%.

Regarding `CCCCCOc1ccc(C(=O)c2cccc3ccccc23)c2ccccc12`, the Kp in data set [1] worked out at 0.29. Also, the Emax on Cannabinoid receptor 1 [4] turned out to be 112%.

The record behind these values is ChEMBL document CHEMBL2029249, “N-Methyl-3-(tetrahydro-2H-pyran-4-yl)-2,3,4,9-tetrahydro-1H-carbazole-6-carboxamides as a novel class of cannabinoid receptors agonists with low CNS penetration” (Bioorg Med Chem Lett, 2012).
